The series can be described thus: Toxicity liver stage against HepG2, at 10uM. It counts as cell-based. The arrangement: test concentration 10 uM, cell line HepG2-A16-CD81EGFP. The note with it: human, HepG2-A16-CD81EGFP cells; read-out: INHIBITION
The gist of the method:
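Uninfected HepG2-A16-CD81EGFP cells, 3 × 10^3 per well, 1536-well, plated on prespotted compound at 10 μM final, parasite-free screening media added to match infected plates; puromycin 10 μM positive, DMSO 0.5% negative; run in parallel with 48 h PbLuc assay at 37 °C, 5% CO2; viability by CellTiter-Glo luminescence, normalized to controls.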
As to `CCO[C@@H]1CC[C@H]2[C@H]1OCCN2C(=O)c1ccc(C)o1`, the cytotoxicity at 10 µM was -149%.

Regarding `Cc1cc2nc(SCC(=O)N3CCOCC3)n(C(C)C)c(=O)c2[nH]1`, the cytotoxicity at 10 µM amounted to 11%.

In the case of `COc1cccc(C(=O)Oc2cc(=O)n3cccc(C)c3n2)c1`, the cytotoxicity at 10 µM amounted to 6.36%.

Take `O=c1[nH]nc2c(N3CCCCCC3)nccn12`: the cytotoxicity at 10 µM was 10.5%.

`Cn1cc2c(n1)C(CNC(=O)Cc1ccsc1)OCC2` (stereo not drawn): the cytotoxicity at 10 µM amounted to 0.175%.

On to `O=C(NCCCN1CCOCC1)c1ccn(COc2ccc(Br)cc2)n1`, for which the cytotoxicity at 10 µM was 5.39%.

Take `Cc1cc(C(F)(F)F)nn1C(C)C(=O)Nc1ccc(Cl)cn1` (stereo not drawn): the cytotoxicity at 10 µM is 11.6%.

Consider `CC(C)(C)NC(=O)CCn1ncc2c(Cl)cccc21`, for which the cytotoxicity at 10 µM amounted to 7.25%.

Consider `O=C(NC1CC1)C1CCc2nnc(-c3cccnc3)n21` (stereo not drawn), for which the cytotoxicity at 10 µM worked out at 8.96%.

For the molecule `Cn1nc(C2CCNC2)c2c(C(=O)NCC(F)(F)F)cc(C3CC3)nc21` (stereo not drawn), the cytotoxicity at 10 µM worked out at 8.41%.

As for `Cc1csc(C2(NC(=O)NCCN3CCOCC3)CCC2)n1`, the cytotoxicity at 10 µM is -0.746%.

In the case of `CCCNC(=O)CN1CCCC1c1nc(Cc2ccc(F)cc2)no1` (stereo not drawn), the cytotoxicity at 10 µM was 4.8%.

For the molecule `CCN(CC)CC1CCN(Cc2ncc(C(C)(C)C)o2)CC1`, the cytotoxicity at 10 µM was -7.22%.

As to `Cc1ccc(C(CNCc2nccn2C)N2CCOCC2)s1` (stereo not drawn), the cytotoxicity at 10 µM was -1.76%.

For the molecule `Cc1ccoc1CNCc1nnc2n1CCCC2C(F)(F)F` (stereo not drawn), the cytotoxicity at 10 µM was determined as 13.9%.

For `O=C(NS(=O)(=O)c1ccccc1C(F)(F)F)c1cccc2c1OCCO2`, the cytotoxicity at 10 µM stood at 5.56%.

`Cc1nnc(NC(=O)c2cc(S(=O)(=O)N3CCSCC3)c[nH]2)s1`: the cytotoxicity at 10 µM was -7.01%.

Turning to `CC(C)c1nc(CC(=O)N(C)Cc2ccc3c(c2)OCO3)cs1`, the cytotoxicity at 10 µM was -13.5%.

As to `COc1ccc(CNC(=O)NCc2ccc(C)cc2)cn1`, the cytotoxicity at 10 µM was -5.63%.

With `CSCC(=O)N(C)Cc1ccc(N(C)C)cc1`, the cytotoxicity at 10 µM turned out to be 8.63%.

In the case of `COc1cccc(CCNC(=O)CCS(=O)(=O)C2CCCC2)c1`, the cytotoxicity at 10 µM was found to be 2.2%.

Regarding `O=C1OCCN1CCCN1CCCC1c1ccc(O)cc1` (stereo not drawn), the cytotoxicity at 10 µM was -6.3%.

As for `Cc1cnn(CCNCc2nc(-c3ccsc3)oc2C)c1`, the cytotoxicity at 10 µM was -3.55%.

On to `Cc1nc(C)n(Cc2cccc(NC(=O)NC(C)(CO)C3CC3)c2)n1` (stereo not drawn), for which the cytotoxicity at 10 µM worked out at 14.3%.

With `CCOc1ccc(C(C)NC(=O)N2CCC(C(N)=O)CC2)cc1OC` (stereo not drawn), the cytotoxicity at 10 µM is -4.56%.

As for `Clc1ccc(OCCN2CCN(CCn3cncn3)CC2)cc1`, the cytotoxicity at 10 µM is -17.4%.

Take `COc1ncccc1CN1C[C@@H]2CN(c3ncccn3)C[C@@H]2C1`: the cytotoxicity at 10 µM was -5.11%.

On to `CC(C)n1c2ccccc2c2c1cc(C(=O)N(C)C)n2C(=O)N(C)C`, for which the cytotoxicity at 10 µM was -95%.

For the molecule `CO[C@@H]1CC[C@H]2[C@H]1OCCN2C(=O)COc1ccc(C)cc1`, the cytotoxicity at 10 µM was -99%.

Regarding `CCC1=N[C@@]2(CC[C@@H]3CN(C(=O)NCC4CCCCC4)C[C@@H]32)C(=O)N1`, the cytotoxicity at 10 µM was -70.2%.

`Cc1cc(CC(C)Nc2nc(-c3cccnc3)nc3c2CNC3)[nH]n1` (stereo not drawn): the cytotoxicity at 10 µM came to 3.28%.

With `Cc1noc(C)c1CN1CC[C@H]2[C@H]1CCN2CC1CCOCC1`, the cytotoxicity at 10 µM stood at 2%.

Take `CC(C)N1[C@H](Cn2cncn2)C[C@@H]2CN(Cc3ccsc3)CC[C@@H]21`: the cytotoxicity at 10 µM is -117%.

Regarding `Cn1ncc2c1C(COCC1CC1)N(C(=O)c1ccncn1)CC2` (stereo not drawn), the cytotoxicity at 10 µM is -132%.

In the case of `O=C(c1ccncc1)N1C[C@@H]2CCN(c3cccnc3)C[C@@H]2C1`, the cytotoxicity at 10 µM was -71.5%.

`CN1CCN(Cc2cccc(C#N)c2)Cc2cccnc21`: the cytotoxicity at 10 µM was -83.2%.

For the molecule `COc1ccc(CN2CCc3ncnc(C4CC4)c3CC2)cc1`, the cytotoxicity at 10 µM was -148%.

Consider `CC1CCC(C(=O)N2CCC(n3cc(C4(O)CCCC4)nn3)CC2)CC1` (stereo not drawn), for which the cytotoxicity at 10 µM worked out at 9.08%.

(Values after ChEMBL document CHEMBL4513216, “Probing the Open Global Health Chemical Diversity Library for Multistage-Active Starting Points for Next-Generation Antimalarials” (ACS Infect Dis, 2020).)
